This is an account of results in ChEMBL document CHEMBL6103596, “Design, Synthesis, and Biological Evaluation of BODIPY-Caged Resiquimod as a Dual-Acting Phototherapeutic” (J Med Chem, 2025).

Data set [1] in a line: Drug uptake in human AD293 cells assessed as increase in red fluorescence at 10 uM measured after 40 mins by fluorescence imaging based analysis. In kind it is ADME, cell-based. The note with it: ad293, 40 min.
The nature of data set [2]: Upregulation of iNOS mRNA expression in mouse RAW264.7 cells assessed as fold change at 100 nM preincubated with NAC followed by compound addition and measured after 30 mins under 650nm LED light irradiation by real-time PCR analysis. Type of data set: functional. The note with it: 0.5 h. In a few lines:
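RAW264.7 cells seeded at 0.3 million per 35 mm dish. Next day, pretreated with 10 mM N-acetyl-cysteine for 30 min, then given 100 nM compound and 650 nm LED light for 30 min. Total RNA taken 24 h later and reverse transcribed with random primers. SYBR real-time PCR run for 40 cycles (95/60/72 °C). Quantities calculated by the Ct method. Results given as fold change, means ± SD.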

The nature of data set [3]: Photosensitizing ability of the compound assessed as singlet oxygen quantum yield under 600nm monochromatic light irradiation by DPBF based assay relative to control. Type of data set: functional. Summed up:
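Singlet oxygen generation followed by the decrease in DPBF absorbance under irradiation. DPBF (20–25 μm) used at 5–10-fold excess over compound (2.5–5 μm).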

Data set [4] is described as follows: Induction of superoxide anion radical assessed as DMPO-O2 radical adduct formation under dark condition measured after 10 mins by ESR spectra analysis. In kind it is functional. In a few lines: (§1)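 ESR spectra recorded with DMPO as spin trap to detect superoxide and/or hydroxyl radical adducts, before and after 10 min irradiation of compound.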
The nature of data set [5]: Induction of hydroxyl radical assessed as DMPO-OH radical adduct formation under dark condition measured after 10 mins by ESR spectra analysis. In kind it is functional. Summed up:
as §1

Data set [6] can be described thus: Induction of hydroxyl radical assessed as DMPO-OH radical adduct formation under light irradiation measured after 10 mins by ESR spectra analysis. In kind it is functional. In a few lines: as §1
Data set [7] in a line: Phototoxicity in human A549 cells assessed as cell viability at 10 uM under 530 ot 650nm 30 mW LED light irradiation and measured after 72 hrs by CCK-8 method relative to control. In kind it is functional. The note with it: A549, light or radiation study, read-out: Activity. Summed up: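 A549, HaCaT and HeLa cells seeded at 2 × 10^3 cells/well in phenol red-free DMEM with 10% FBS. After 24 h, medium replaced with 1% DMSO containing 10 μM compound. After 90 min, one plate kept dark and one exposed to 530 or 650 nm LED (30 mW) for 15 min. Plates incubated 72 h, then CCK-8 read at 450 nm. Viability taken relative to dark control. Triplicates (HaCaT six).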
In general terms: Tetrazolium dyes change colour on reduction, which living cells bring about.

Data set [8] can be described thus: Thermal stability of compound in DMSO-d6 at 37.5 degree C measured after 3 days by 1H NMR spectroscopy analysis relative to control. Type of data set: physicochemical. The note with it: 72 h; time 3 day. Summed up: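 Compound in DMSO-d6 followed by 1H NMR. Degradation taken from the intensity of three signals (one resiquimod, one BODIPY, and the linkage NH), each relative to the DMSO-d6 internal standard, and the three averaged.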

A short description of data set [9]: Photorelease activity of the compound in DMSO-d6 measured within 90 mins under 660nm 400mW LED light by 1H NMR spectroscopy analysis relative to control. In kind it is ADME. The following applies: 1.5 h.
A short description of data set [10]: Photorelease activity of the compound in aqueous solution at 30 uM under dark condition by 1H NMR spectroscopy analysis. In kind it is ADME. The note with it: buffer.

Calls of active or inactive are those of the source. The rule behind the calls is not given here.

As to `CCOCc1nc2c(NC(=O)OCC3=C4C(C)=CC(/C=C/c5ccc(OCCOCCOCCOC)cc5)=[N+]4[B-](C)(C)n4c(/C=C/c5ccc(OCCOCCOCCOC)cc5)cc(C)c43)nc3ccccc3c2n1CC(C)(C)O`, the Drug uptake result in [1] is reported as “Active”. The “fold change (FC)” value in [2] is given as approximately 4. The Activity in data set [3] is 1.2%; in [8] it was 15%; in [9], ~ 90%; in data set [10] it was “Not_active”. The result in data set [4], in data set [5] and in [6] was inactive. Also, the viability at 10 µM in data set [7] amounted to 55%.
